Broadly, the apparent Kd is a dissociation constant that holds for the conditions of the assay.

The data set relates to MS2 coat protein. The data set is described as follows: apparent Kd, MS2 coat protein; higher = weaker binding; RNA-MaP array; FMN 200 µM where present. The gist of the method: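 Each design was made on Illumina sequencing-chip clusters by stalled E. coli RNA polymerase and titrated with SNAP-549-labelled MS2 coat protein from 0.7 or 1.5 nM, doubling to 3 µM, in the absence and then the presence of constant ligand. The buffer was 100 mM Tris-HCl pH 7.5, 80 mM KCl, 4 mM MgCl2, BSA, DTT, yeast tRNA and Tween-20. The apparent Kd is the median of filtered per-cluster fits of binding curves, with green signal normalised to red-channel RNA signal and control-cluster median Fmax.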

The mark [1] stands for this setting: designed as: OFF switch for flavin mononucleotide, no ligand.
The mark [2] stands for this setting: ligand present: flavin mononucleotide, designed as: OFF switch for flavin mononucleotide.
Where [3] appears, read: designed as: ON switch for flavin mononucleotide, no ligand.
[4] abbreviates: ligand present: flavin mononucleotide, designed as: ON switch for flavin mononucleotide.

On to “GAUUCGGGAGGAUAUACAUGAGGAUCACCCAUGUGUUUUUUGUGUGUUUUGUUAUCGUGUAGAAGGUUUGGGUC”, for which the “apparent Kd” value is, setting by setting: under setting [1], 117 nM; under setting [2], 172 nM.
On to “GCCAUCGUAUGAGGAUAUGACACCGAAACGGUGUCAGAAGGCAUGUCGAUAGACAUGAGGAUCACCCAUGUAUUAACGAUGGCA”, for which the “apparent Kd” value turned out to be 740 nM under setting [3] and 94.2 nM under setting [4].
For the sequence “GGAUAGGACGGAGGAUAUACGUGCUAGAGAUACUAGCAAAAUUUCCUCACAUGAGGAUCACCCAUGUAGAAGGCUGUCCUAUCG”, the “apparent Kd” value under setting [1] came out at 12.2 nM and the “apparent Kd” value under setting [2] came to 222 nM.
For the sequence “GGUCGUCACAUUAACAUGAGGAUCACCCAUGUCUCUUGACAUGAGGAUAUGGAUCCUAAUUGGAUCCAGAAGGCAUGGACGACC”, the “apparent Kd” value runs as follows: under setting [3], 1030 nM; under setting [4], 96.5 nM.
Turning to “ACAUGAGGAUCACCCAUGUUCACAUAGGAUAUUGAUUAUAUUGGUUUAAGAAUAGUAAUUGACCUCAAGAAGGAUGCCUGAUCU”, the “apparent Kd” value under setting [3] was 15.3 nM and the “apparent Kd” value under setting [4] was found to be 12.2 nM.
In the case of “UGGUUGUGUGUCAGGAUAUGGUCUGGUGUUUCGGGCUAGAAGGGACAUGAGGAUCACCCAUGUGGCUGGUGCGC”, the “apparent Kd” value under setting [1] is 149 nM and the “apparent Kd” value under setting [2] was 186 nM.
Taken in the same sequence, the figures for “UUGUUGUAUGUAGGAUAUGCAUAUUAUUAUUAUGCAGAAGGACAUGAGGAUCACCCAUGUGUAUUAUUAUUAUAUAUUAUAUAU” were 25.5 nM and 44.1 nM.
Take “UAAGUUUAGGUAGGAUAUACUUUAAAUUUCUCUAUCCAUACAUGAGGAUCACCCAUGUUUACAUUGUAGAAGGACCACUAUGUU”: the “apparent Kd” value reads like this: under setting [1], 24.6 nM; under setting [2], 20.4 nM.
Regarding “UGCGGUUGAGGAUAUACGUAGAAAUAGAUUCAUGUAAAACUACAUGAGGAUCACCCAUGUAGAAGGCAAUCGCU”, the “apparent Kd” value is, setting by setting: under setting [1], 25.7 nM; under setting [2], 217 nM.
As for “GGAGCUCCUGACAUGAGGAUCACCCAUGUUCACUUAUUAACUCAGGAUAUCGUCUCGAAACGAGACGAGAAGGGAGAUGCUCCU”, the “apparent Kd” value worked out at 8.36 nM under setting [3] and 6.76 nM under setting [4].
As for “ACGCUUUGGGAGAAGGUACUUUAAAAUAUUUCCACAUGAGGAUCACCCAUGUAAGGAUAUCCCAUCGUUAAAUAUUAUACAGCA”, the “apparent Kd” value reads like this: under setting [1], 8.91 nM; under setting [2], 6.88 nM.
For “CUUUGCGUUAGAGGAUAUAUUGUGUGUUACACAAUAGAAGGCUAAACAAACAUGAGGAUCACCCAUGUUGUCCAUGUCGUCGGC”, the “apparent Kd” value was found to be 16.8 nM under setting [3] and 21 nM under setting [4].
For “CAUAUCGUAACAGGAUAUAUGAGUCCUACAUGAGGAUCACCCAUGUAGGUGAUCUAACGAGAUUAGUAGAAGGGUUACGAUAUG” the same measures were 16.6 nM and 8.68 nM.
For “GAGAAGUCAGGAUAUGCAUGGCGGGACUUGCGUCGUGGCGUGCAGAAGGGACAUGAGGAUCACCCAUGUAAAGA”, the “apparent Kd” value runs as follows: under setting [1], 53 nM; under setting [2], 49 nM.
Taken in the same sequence, the figures for “UAUUAAUGCAAGGAUAUGCUAUUAAUUUUUUUUGCAGAAGGUGCAACAUGAGGAUCACCCAUGUUUGAGGGUAU” were 66.8 nM and 67.8 nM.
Taken in the same sequence, the figures for “CCUAGAGAAGGAUAUACAUGAGGAUCACCCAUGUUCCGGCGCACAAUUAUGCGCCAAUGUAGAAGGUCUGGGCA” were 23.6 nM and 26.6 nM.
Taken in the same sequence, the figures for “AGGCGAGUAGGAUAUGCGUAUUUACGGGAAAGCUGGAUGAUACAUGAGGAUCACCCAUGUAGAAGGGCUCUGAA” were 19.2 nM and 15.3 nM.
Turning to “CGCACUUAUAGAGGAUAUGUUAAACAUGAGGAUCACCCAUGUGAUUUAGUAUCAAUAUUAGUGAAACAGAAGGCUAUUAGUGCG”, the “apparent Kd” value under setting [1] turned out to be 13.3 nM and the “apparent Kd” value under setting [2] was determined as 12.9 nM.
For “AUGGUCAUGUUAGGAUAUGACGCGCUGUACGCAUCAGAAGGAACAUGAGGAUCACCCAUGUAUAGAGUAAUGUCGCUUACUCUC”, the “apparent Kd” value under setting [1] worked out at 47.9 nM and the “apparent Kd” value under setting [2] came out at 187 nM.
For “AAUUAUAUACAGAAGGAGUUAUAUUAAGUAUUACUAGGAUAUGUUCACAUGAGGAUCACCCAUGUCAUAUUGGGAUUUAUUUUU” the same measures were 17 nM and 21.6 nM.
For “CAGUGCAUUGAGAAGGGACACCGGGAUCCCAACUUCUCUCAUAACGGACAUGAGGAUCACCCAUGUCAGGAUAUCAACGUUUAG” the same measures were 23.1 nM and 16.7 nM.
Taken in the same sequence, the figures for “GCACUUAGAGAGGUACCGUUACGAACAUGAGGAUCACCCAUGUAGGAUAUGCUAAUAGUAUUGAAGCAGAAGGACACUAAGUGC” were 7.21 nM and 30.4 nM.
For the sequence “GGGCUCGGAGGAUAUACAUGAGGAUCACCCAUGUAGGGCUCGGGUAUUUCUGGGUCUUGUAGAAGGCUGGGUCU”, the “apparent Kd” value by setting is: under setting [1], 21.3 nM; under setting [2], 30 nM.
With “UGAUUUCAUGUAGGAUAUGCUUGGCGAAGCUACGCAGAAGGACAUGAGGAUCACCCAUGUUUUAGCGUCUGAGUAUAGAUUCUA”, the “apparent Kd” value is 30.6 nM under setting [1] and 187 nM under setting [2].
On to “CGAAGUCCGUAGAAGGGUGACAUGAGGAUCACCCAUGUGCGAGCCGAGGGAGUCAGCGGCUCGCCACAGGAUAUACGGAGCACG”, for which the “apparent Kd” value reads like this: under setting [3], 33.5 nM; under setting [4], 21.7 nM.
On to “GAACUGAAGCAUAGCUUUAGUCGUACAUGAGGAUCACCCAUGUAGGAUAUGGUAGGCUUAGCUUACUAGAAGGAUAGAGUGAUC”, for which the “apparent Kd” value under setting [1] turned out to be 140 nM and the “apparent Kd” value under setting [2] was 66.8 nM.
For “AGUGUUGGAGGAUAUACAUGAGGAUCACCCAUGUACAUCACACAGUAUAUCAAACCAUGUAGAAGGCCAAUACA” the same measures were 18.2 nM and 36.4 nM.
Taken in the same sequence, the figures for “GCGUCAGAAUUAAUUGUGACAUACAGAAGGCAAAAGUUAAGAUCAGACAUGAGGAUCACCCAUGUUGAGGAUAUGUAGAGAAUC” were 10.4 nM and 8.72 nM.
Take “UUGGACGUCGUAGGAUAUAUAGGAUAUUCCUACAUGAGGAUCACCCAUGUUGACAUGGAAGAAGGACAGAAGGACGAUGUCCAU”: the “apparent Kd” value reads like this: under setting [3], 27.1 nM; under setting [4], 9.75 nM.
“UUGGACGUCGUAGGAUAUGUAGGAUAUUCCUACAUGAGGAUCACCCAUGUUGACAUGGAAGAAGGACAGAAGUACGAUGUCCAU”: the “apparent Kd” value under setting [4] was 5.6 nM.
Take “GCCAUCGUAUGAGGAUAUGGCACCGAAACGGUGCCAGAAGGCAUGUCAAUAGACAUGAGGAUCACCCAUGUCUUAUCGAUGGCA”: the “apparent Kd” value is, setting by setting: under setting [3], 19.9 nM; under setting [4], 18.9 nM.
For “UCAUUGAUUGUGAGGAUAUCGAUGUGAUGGAUUGUCGAGAAGGCACAUGAGGAUCACCCAUGUGGGUGUGGGCU”, the “apparent Kd” value under setting [1] is 864 nM and the “apparent Kd” value under setting [2] came to 454 nM.
Taken in the same sequence, the figures for “ACAUGUAAUACAGGAUAUGUUAUACAUUAAUCAAUCAGUUAUUAUGAUUAUACAGAAGGGUAUACAUGAGGAUCACCCAUGUUA” were 19.7 nM and 26.2 nM.
For the sequence “GGUUGUCAUCGUCGUCCUUUCGUUACAUGAGGAUCACCCAUGUAGGAUAUGCUGCAUUCGAUGUGGCAGAAGGGCAUGUGUGUU”, the “apparent Kd” value was 18.1 nM under setting [1] and 31.6 nM under setting [2].
Turning to “CGUAGGAUCCAGAAGGCAUGUACAUGAGGAUCACCCAUGUCGAUAGACAUGAGGAUAUGGAUCCUACGAAAAGUGCGAAAGCAC”, the “apparent Kd” value was determined as 17.1 nM under setting [3] and 5.16 nM under setting [4].
In the case of “AUUAGUAAUAAGGAUAUCACUAGCUGCGGCUAGUGAGAAGGUAUUACAUGAGGAUCACCCAUGUGAUUAAUUAA”, the “apparent Kd” value reads like this: under setting [1], 76.4 nM; under setting [2], 418 nM.
Taken in the same sequence, the figures for “AGUGUGUGGCAGGAUAUUCCGGUCGUGGGUCGGGAAGAAGGGUCUACAUGAGGAUCACCCAUGUGAGCGGUUGA” were 210 nM and 241 nM.
Taken in the same sequence, the figures for “UGAACCCAUGUUAGGAUAUCAGGCCGAGGAAGUUCUGAGAAGGGACAUGAGGAUCACCCAUGUAUAAAAGAAAC” were 70.6 nM and 41.8 nM.
For “AUAGGGUGAGGAUAUCCAUCUGGAUCAGACUAGAUCCUGAUGGAGAAGGCACAUGAGGAUCACCCAUGUGAGUU” the same measures were 125 nM and 151 nM.
As for “GCAUCUCUAUUAGAACCGAUACGAACAUGAGGAUCACCCAUGUAGGAUAUGCUAAAAGUUGUGUUGCAGAAGGACAUUUAAUGC”, the “apparent Kd” value is, setting by setting: under setting [1], 9.49 nM; under setting [2], 8.64 nM.
For “AAGCUGGUAGGAUAUACUAGGGCAACUAAUGCGCCGAUAGGACAUGAGGAUCACCCAUGUAGAAGGGCCAGAAA” the same measures were 80.1 nM and 93.1 nM.
Taken in the same sequence, the figures for “AUCAGCUCGUCAGGAUAUACGUCACUGCGUCAGCAGUGUGGUAAGAUCACAUGAGGAUCACCCAUGUAGAAGGGACGAGCUAAU” were 13.7 nM and 334 nM.
With “CCCAAACUUGGGCUUGGUGGUGCAUAGGAUAUGCUUGAACAUGAGGAUCACCCAUGUGCAACUGUGCAGAAGGGUGCAGGGCCU”, the “apparent Kd” value turned out to be 12.7 nM under setting [3] and 8.31 nM under setting [4].
Regarding “GCAGGGUAUGAGAAGGCAUAAUUUAUCUUACCACAUGUUUACAUGAGGAUCACCCAUGUUUCCUAUGAGGAUAUCAUACCGUGC”, the “apparent Kd” value turned out to be 12.4 nM under setting [1] and 9.98 nM under setting [2].
As to “UUAUGAGCGAUAGGAUAUACUGAGAUUGAAUGGGUAGAAGGAUCGAUCGUGUGGAAGACAUGAGGAUCACCCAUGUUACGGGCC”, the “apparent Kd” value runs as follows: under setting [3], 56 nM; under setting [4], 166 nM.
With “AUAAAGCGAGGAUAUCGCGCGGAGUACAUGAGGAUCACCCAUGUGGUCCGCAGUCCUGCGCGAGAAGGCGCAUUCC”, the “apparent Kd” value is, setting by setting: under setting [1], 138 nM; under setting [2], 54.2 nM.
Taken in the same sequence, the figures for “CAUAUGUCAGGAUAUUAUCUCAAGGUAUUCGUUACUAACGAUAAGAAGGGACAUGAGGAUCACCCAUGUGCCGC” were 18.4 nM and 24.2 nM.
Consider “AUAAACAUGAGGAUCACCCAUGUGAGAAGGCGCAUUACUAUAUUUAUACACUUUAAUACUAACAGCGAGGAUAUCACCUCAUAA”, for which the “apparent Kd” value under setting [1] amounted to 15.8 nM and the “apparent Kd” value under setting [2] turned out to be 24.7 nM.

The values above are taken from the EternaBench riboswitch data.
